According to ChEMBL document CHEMBL1142957, “Total structure and inhibition of tumor cell proliferation of laxaphycins” (J Med Chem, 2007):

Columns and labels:
CCRF-CEM [1] = experiment: Ratio of IC50 for teniposide-resistant CEM/VM1 cells over IC50 for drug-sensitive CCRF-CEM cells; format: functional, Homo sapiens
[2] = Cytotoxicity against teniposide-resistant CEM/VM1 cells after 72 hrs; format: cell-based; conditions: Homo sapiens, CEM-VM1, 72 h
Outline: (§1)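 Leukemic lymphoblasts (parent CCRF-CEM, Pgp-overexpressing CEM/VLB100, topo II-altered CEM/VM-1) grown in RPMI 1640 with 10% FCS and antibiotics, 37 °C, 5% CO2. Serial dilutions in medium added to 2 × 10⁵ cells/mL for 3 days, medium not renewed. Survivors counted on a Coulter counter. Triplicate, averaged.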

[3] = Cytotoxicity against vinblastine-resistant CEM/VLB100 cells after 72 hrs; format: cell-based; conditions: Homo sapiens, CEM/VLB100, 72 h; outline: as §1
CCRF-CEM [4] = experiment: Cytotoxicity against drug-sensitive CCRF-CEM cells after 72 hrs; format: cell-based; conditions: Homo sapiens; outline: as §1
CCRF-CEM [5] = experiment: Ratio of IC50 for vinblastine-resistant CEM/VLB100 cells over IC50 for drug-sensitive CCRF-CEM cells; format: functional, Homo sapiens
CEM-VLB [6] = experiment: Antiproliferative activity against vinblastine-resistant CEM/VLB100 after 72 hrs in presence of 0.2 uM laxaphycin A; format: functional, cell-based; conditions: Homo sapiens; outline: as §1
[7] = Cytotoxicity against human fibroblasts after 48 hrs by RRT; format: cell-based; conditions: fibroblast
Outline: (§2)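 Adherent lines in supplemented Glutamax MEM, 37 °C, 5% CO2. Seeded 5 × 10³ cells/well, adhered 16 h, then treated 48 h continuously, alone or in combination, in 0.5% DMSO (solvent control). Resazurin 25 µg/mL in MEM added, 1 h at 37 °C, fluorescence 530/590 nm. Survival = % of control after blank subtraction; IC50 from concentration–survival curve. Two independent assays in triplicate.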

[8] = Cytotoxicity against human fibroblasts after 48 hrs by Hoechst 33342 assay; format: cell-based; conditions: fibroblast
Outline: (§3)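 Adherent lines in Glutamax MEM with Earle's salts, FCS, vitamins, pyruvate, NEAA, glutamine, gentamycin. Seeded 5 × 10³ cells/well, adhered 16 h, then 48 h continuous exposure in 0.5% DMSO (solvent control). After resazurin read, cells PBS-rinsed and stored at −80 °C. Then thawed and given 30 µg/mL Hoechst 33342 in Tris pH 7.4/EDTA/NaCl buffer, 1 h at 37 °C, fluorescence 360/460 nm (DNA ∝ biomass). Two independent assays in triplicate, mean ± SD.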

CCRF-CEM [9] = experiment: Antiproliferative activity against drug-sensitive CCRF-CEM cells after 72 hrs in presence of 1 uM laxaphycin A; format: functional, cell-based; conditions: Homo sapiens; outline: as §1
[10] = Cytotoxicity against human M4Beu cells after 48 hrs by Hoechst 33342 assay; format: cell-based; outline: as §3
DLD-1 [11] = experiment: Cytotoxicity against human DLD1cells after 48 hrs by Hoechst 33342 assay; format: cell-based; conditions: dld-1, 48 h; outline: as §3
MCF7 [12] = experiment: Cytotoxicity against human MCF7 cells after 48 hrs by RRT; format: cell-based; conditions: MCF7, 48 h; outline: as §2
[13] = Cytotoxicity against human […] cells after 48 hrs by Hoechst 33342 assay; format: cell-based; outline: as §3
DLD-1 [14] = experiment: Survival of human DLD1 cells at 2 uM after 48 hrs by RRT assay; format: functional
Outline: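 Adherent cells cultured in Glutamax Eagle's MEM with Earle's salts, fetal calf serum, vitamins, pyruvate, nonessential amino acids, glutamine and gentamycin at 37 °C, 5% CO2. Seeded 5 × 10³ cells/well, 16 h adhesion, then 48 h continuous exposure in 0.5% DMSO, alone or combined. Resazurin (25 µg/mL in MEM) added for 1 h at 37 °C, fluorescence 530/590 nm; survival as percentage of solvent controls after blank subtraction; two independent experiments in triplicate, averaged.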

PC-3 [15] = experiment: Cytotoxicity against human androgen-resistant PC3 cells after 48 hrs by RRT; format: cell-based; conditions: PC-3, 48 h; outline: as §2
CEM-VLB [16] = experiment: Interaction index, ratio of IC50 for CEM/VLB100 cells in presence of 0.4 uM laxaphycin A/IC50 for CEM/VLB100 cells; format: functional, Homo sapiens
[17] = Cytotoxicity against human PA1 cells after 48 hrs by RRT; format: cell-based; conditions: pa-1, 48 h; outline: as §2
DLD-1 [18] = experiment: Increase in cytotoxicity in human DLD1 cells at 2 uM after 48 hrs in presence of 2 uM laxaphycin A by RRT assay; format: cell-based; conditions: dld-1, 48 h; outline: as §2
CCRF-CEM [19] = experiment: Interaction index, ratio of IC50 for CCRF-CEM cells in presence of 0.4 uM laxaphycin A/IC50 for CCRF-CEM cells; format: functional, Homo sapiens
CEM-VLB [20] = experiment: Antiproliferative activity against vinblastine-resistant CEM/VLB100 after 72 hrs in presence of 0.4 uM laxaphycin A; format: functional, cell-based; conditions: Homo sapiens; outline: as §1
CEM-VLB [21] = experiment: Antiproliferative activity against vinblastine-resistant CEM/VLB100 after 72 hrs in presence of 1 uM laxaphycin A; format: functional, cell-based; conditions: Homo sapiens; outline: as §1
CEM-VM1 [22] = experiment: Interaction index, ratio of IC50 for CEM/VM1 cells in presence of 2 uM laxaphycin A/IC50 for CEM/VM1 cells; format: functional, Homo sapiens
[23] = Cytotoxicity against human M4Beu cells after 48 hrs by RRT; format: cell-based; outline: as §2
CEM-VM1 [24] = experiment: Interaction index, ratio of IC50 for CEM/VM1 cells in presence of 1 uM laxaphycin A/IC50 for CEM/VM1 cells; format: functional, Homo sapiens
PC-3 [25] = experiment: Cytotoxicity against human androgen-resistant PC3 cells after 48 hrs by Hoechst 33342 assay; format: cell-based; conditions: PC-3, 48 h; outline: as §3
CEM-VLB [26] = experiment: Antiproliferative activity against vinblastine-resistant CEM/VLB100 after 72 hrs in presence of 2 uM laxaphycin A; format: functional, cell-based; conditions: Homo sapiens; outline: as §1
CCRF-CEM [27] = experiment: Interaction index, ratio of IC50 for CCRF-CEM cells in presence of 1 uM laxaphycin A/IC50 for CCRF-CEM cells; format: functional, Homo sapiens
DLD-1 [28] = experiment: Increase in cytotoxicity in human DLD1 cells at 2 uM after 48 hrs in presence of 1 uM laxaphycin A by RRT assay; format: cell-based; conditions: dld-1, 48 h; outline: as §2
DLD-1 [29] = experiment: Increase in cytotoxicity in human DLD1 cells at 2 uM after 48 hrs in presence of 1.5 uM laxaphycin A by RRT assay; format: cell-based; conditions: dld-1, 48 h; outline: as §2
CEM-VM1 [30] = experiment: Interaction index, ratio of IC50 for CEM/VM1 cells in presence of 0.4 uM laxaphycin A/IC50 for CEM/VM1 cells; format: functional, Homo sapiens
CEM-VM1 [31] = experiment: Antiproliferative activity against teniposide-resistant CEM/VM1 after 72 hrs in presence of 0.4 uM laxaphycin A; format: functional, cell-based; conditions: Homo sapiens, CEM-VM1, 72 h; outline: as §1
DLD-1 [32] = experiment: Cytotoxicity against human DLD1cells after 48 hrs by RRT; format: cell-based; conditions: dld-1, 48 h; outline: as §2
MCF7 [33] = experiment: Cytotoxicity against human MCF7 cells after 48 hrs by Hoechst 33342 assay; format: cell-based; conditions: MCF7, 48 h; outline: as §3
CEM-VM1 [34] = experiment: Antiproliferative activity against teniposide-resistant CEM/VM1 after 72 hrs in presence of 0.2 uM laxaphycin A; format: functional, cell-based; conditions: Homo sapiens, CEM-VM1, 72 h; outline: as §1
CEM-VM1 [35] = experiment: Interaction index, ratio of IC50 for CEM/VM1 cells in presence of 0.2 uM laxaphycin A/IC50 for CEM/VM1 cells; format: functional, Homo sapiens
CCRF-CEM [36] = experiment: Antiproliferative activity against drug-sensitive CCRF-CEM cells after 72 hrs in presence of 0.4 uM laxaphycin A; format: functional, cell-based; conditions: Homo sapiens; outline: as §1
[37] = Cytotoxicity against human […] cells after 48 hrs by RRT; format: cell-based; outline: as §2
CEM-VLB [38] = experiment: Interaction index, ratio of IC50 for CEM/VLB100 cells in presence of 2 uM laxaphycin A/IC50 for CEM/VLB100 cells; format: functional, Homo sapiens
CEM-VM1 [39] = experiment: Antiproliferative activity against teniposide-resistant CEM/VM1 after 72 hrs in presence of 1 uM laxaphycin A; format: functional, cell-based; conditions: Homo sapiens, CEM-VM1, 72 h; outline: as §1
CCRF-CEM [40] = experiment: Interaction index, ratio of IC50 for CCRF-CEM cells in presence of 0.2 uM laxaphycin A/IC50 for CCRF-CEM cells; format: functional, Homo sapiens
[41] = Cytotoxicity against human PA1 cells after 48 hrs by Hoechst 33342 assay; format: cell-based; conditions: pa-1, 48 h; outline: as §3
CEM-VM1 [42] = experiment: Antiproliferative activity against teniposide-resistant CEM/VM1 after 72 hrs in presence of 2 uM laxaphycin A; format: functional, cell-based; conditions: Homo sapiens, CEM-VM1, 72 h; outline: as §1
L929 [43] = experiment: Cytotoxicity against mouse L929 cells after 48 hrs by RRT; format: cell-based; conditions: l929, 48 h; outline: as §2
CEM-VLB [44] = experiment: Interaction index, ratio of IC50 for CEM/VLB100 cells in presence of 1 uM laxaphycin A/IC50 for CEM/VLB100 cells; format: functional, Homo sapiens
CEM-VLB [45] = experiment: Interaction index, ratio of IC50 for CEM/VLB100 cells in presence of 0.2 uM laxaphycin A/IC50 for CEM/VLB100 cells; format: functional, Homo sapiens
CCRF-CEM [46] = experiment: Interaction index, ratio of IC50 for CCRF-CEM cells in presence of 2 uM laxaphycin A/IC50 for CCRF-CEM cells; format: functional, Homo sapiens
CCRF-CEM [47] = experiment: Antiproliferative activity against drug-sensitive CCRF-CEM cells after 72 hrs in presence of 0.2 uM laxaphycin A; format: functional, cell-based; conditions: Homo sapiens; outline: as §1
L929 [48] = experiment: Cytotoxicity against mouse L929 cells after 48 hrs by Hoechst 33342 assay; format: cell-based; conditions: l929, 48 h; outline: as §3
CCRF-CEM [49] = experiment: Antiproliferative activity against drug-sensitive CCRF-CEM cells after 72 hrs in presence of 2 uM laxaphycin A; format: functional, cell-based; conditions: Homo sapiens; outline: as §1

CCCCCCC[C@@H]1CC(=O)N[C@@H](C(C)C)C(=O)N[C@@H]([C@@H](O)C(C)C)C(=O)N[C@@H](C)C(=O)N[C@H]([C@@H](O)C(C)C)C(=O)N[C@@H](CCC(N)=O)C(=O)N(C)[C@@H]([C@@H](C)CC)C(=O)N[C@H]([C@@H](O)C(N)=O)C(=O)N[C@@H]([C@@H](C)O)C(=O)N2C[C@H](O)C[C@H]2C(=O)N[C@H](CC(C)C)C(=O)N[C@@H]([C@@H](C)O)C(=O)N1 [LAXAPHYCIN B3]
Ratio IC50 (CCRF-CEM [1]): 1 | IC50 [2]: 1450 nM | IC50 [3]: 1350 nM | IC50 (CCRF-CEM [4]): 1500 nM | Ratio IC50 (CCRF-CEM [5]): 0.9

CCCCCCC[C@@H]1CC(=O)N[C@@H](C(C)C)C(=O)N[C@@H]([C@@H](O)C(C)C)C(=O)N[C@@H](C)C(=O)N[C@H]([C@@H](O)C(C)C)C(=O)N[C@@H](CCC(N)=O)C(=O)N(C)[C@@H]([C@@H](C)CC)C(=O)N[C@H]([C@@H](O)C(N)=O)C(=O)N[C@@H]([C@@H](C)O)C(=O)N2CCC[C@H]2C(=O)N[C@H](CC(C)C)C(=O)N[C@@H]([C@@H](C)O)C(=O)N1 [LAXAPHYCIN B]
IC50 (CEM-VLB [6]): 920 nM | Activity [7]: Dose-dependent effect | Activity [8]: Dose-dependent effect | IC50 (CCRF-CEM [9]): 410 nM | IC50 [10]: 300 nM | Activity (DLD-1 [11]): Dose-dependent effect | IC50 (MCF7 [12]): 1000 nM | Activity [13]: Dose-dependent effect | Activity (DLD-1 [14]): 90% | IC50 (PC-3 [15]): 800 nM | Ratio IC50 (CEM-VLB [16]): 0.56 | Activity [17]: Dose-dependent effect | Activity (DLD-1 [18]): Active | Ratio IC50 (CCRF-CEM [19]): 0.45 | IC50 (CEM-VLB [20]): 570 nM | IC50 (CEM-VLB [21]): 360 nM | Ratio IC50 (CEM-VM1 [22]): 0.3 | IC50 [23]: 400 nM | Ratio IC50 (CEM-VM1 [24]): 0.32 | IC50 (PC-3 [25]): 580 nM | Ratio IC50 (CCRF-CEM [1]): 1.2 | IC50 (CEM-VLB [26]): 330 nM | Ratio IC50 (CCRF-CEM [27]): 0.41 | Activity (DLD-1 [28]): Active | IC50 [2]: 1370 nM | Activity (DLD-1 [29]): Active | Ratio IC50 (CEM-VM1 [30]): 0.44 | IC50 (CEM-VM1 [31]): 600 nM | Activity (DLD-1 [32]): Dose-dependent effect | IC50 (MCF7 [33]): 500 nM | IC50 (CEM-VM1 [34]): 720 nM | Ratio IC50 (CEM-VM1 [35]): 0.53 | IC50 (CCRF-CEM [36]): 500 nM | Activity [37]: Dose-dependent effect | Ratio IC50 (CEM-VLB [38]): 0.32 | IC50 (CEM-VM1 [39]): 430 nM | Ratio IC50 (CCRF-CEM [40]): 0.56 | Activity [41]: Dose-dependent effect | IC50 [3]: 1020 nM | IC50 (CCRF-CEM [4]): 1110 nM | Ratio IC50 (CCRF-CEM [5]): 0.9 | IC50 (CEM-VM1 [42]): 410 nM | Activity (L929 [43]): Dose-dependent effect | Ratio IC50 (CEM-VLB [44]): 0.35 | Ratio IC50 (CEM-VLB [45]): 0.9 | Ratio IC50 (CCRF-CEM [46]): 0.32 | IC50 (CCRF-CEM [47]): 620 nM | Activity (L929 [48]): Dose-dependent effect | IC50 (CCRF-CEM [49]): 350 nM
